Like-named read-outs stand apart in the source and are kept apart here.
Assays:
[1] = tested on: RSV infection; test: Clinical course of RSV infection; format: in vivo, human; conditions: JNJ-8678 (combined)
Outline: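 Infants (>1 to ≤24 months, term-born, hospitalised ≤72 h before randomisation with PCR-confirmed RSV) got oral drug or placebo once daily for 7 days (4:1 randomisation) and were followed 28 days. Outcomes were hospital stay and time to clinical stability: the latest of end of supplemental oxygen, end of supplemental feeding, normal heart rate and normal respiratory rate. Times were shown as Kaplan-Meier curves. Clinician and caregivers completed PRESORS symptom questionnaires electronically.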

[2] = Safety/tolerability: adverse events in RSV-infected infants; format: in vivo, human
Outline: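 Adverse events were recorded over 28 days in infants given oral drug or placebo once daily for 7 days. Events were graded with the DMID Pediatric Toxicity Tables (November 2007), and the investigator judged relatedness to study drug. Events causing rehospitalisation were counted as serious. Vital signs, ECGs and physical examination were also done.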

[3] = tested on: RSV-A and RSV-B strains; conditions: panel of laboratory-derived and clinically isolated RSV-A and RSV-B strains, in vitro; cited from earlier work
[4] = tested on: RSV; conditions: healthy volunteers, 75–500 mg once daily for 7 days; cited from earlier work
[5] = format: in vivo, human
Outline: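 Population PK model built in adults and scaled to paediatrics, fitted to sparse heel- or finger-prick capillary samples. Weight-based oral doses were given once daily for 7 days in three age cohorts (≥6–≤24, 3–<6, >1–<3 months). Doses were escalated after data review committee assessment of PK and safety. AUC24h, Cmin and Cmax were estimated at day 1 and day 7, as mean with CV%.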

[6] = cohort 1a (≥6 to ≤24 mo), 2 mg/kg QD oral, n=4, Day 1
[7] = cohort 1a (≥6 to ≤24 mo), 2 mg/kg QD oral, n=4, Day 7
[8] = cohort 1b (≥6 to ≤24 mo), 6 mg/kg QD oral, n=4, Day 1
[9] = cohort 1b (≥6 to ≤24 mo), 6 mg/kg QD oral, n=4, Day 7
[10] = cohort 1c (≥6 to ≤24 mo), 8 mg/kg QD oral, n=4, Day 1
[11] = cohort 1c (≥6 to ≤24 mo), 8 mg/kg QD oral, n=4, Day 7
[12] = cohort 2a (≥3 to <6 mo), 1.5 mg/kg QD oral, n=4, Day 1
[13] = cohort 2a (≥3 to <6 mo), 1.5 mg/kg QD oral, n=4, Day 7
[14] = cohort 2b (≥3 to <6 mo), 4.5 mg/kg QD oral, n=4, Day 1
[15] = cohort 2b (≥3 to <6 mo), 4.5 mg/kg QD oral, n=4, Day 7
[16] = cohort 2c (≥3 to <6 mo), 6 mg/kg QD oral, n=1, Day 1
[17] = cohort 2c (≥3 to <6 mo), 6 mg/kg QD oral, n=1, Day 7
[18] = cohort 3a (>1 to <3 mo), 1 mg/kg QD oral, n=4, Day 1
[19] = cohort 3a (>1 to <3 mo), 1 mg/kg QD oral, n=4, Day 7
[20] = cohort 3b (>1 to <3 mo), 3 mg/kg QD oral, n=4, Day 1
[21] = cohort 3b (>1 to <3 mo), 3 mg/kg QD oral, n=4, Day 7
[22] = cohort 3c (>1 to <3 mo), 5 mg/kg QD oral, n=4, Day 1
[23] = cohort 3c (>1 to <3 mo), 5 mg/kg QD oral, n=4, Day 7
[24] = cohort 1d (≥6 to ≤24 mo), 9 mg/kg QD oral, n=4, Day 1
[25] = cohort 1d (≥6 to ≤24 mo), 9 mg/kg QD oral, n=4, Day 7

Structure (SMILES): CS(=O)(=O)CCCn1c(Cn2c(=O)n(CC(F)(F)F)c3ccncc32)cc2cc(Cl)ccc21 [JNJ-53718678]
- Median time to clinical stability following the start of study treatment ([1]; placebo 56.7 hours): 47.4 h
- Median length of hospital stay ([1]; placebo 77.5 hours): 77.7 h
- Time after which all patients were clinically stable ([1]; placebo 121.1 hours): 123.5 h
- Maximum length of hospital stay observed ([1]; placebo 144.5 hours): 150.4 h
- SAE bronchiolitis ([2]; 1/12, cohort 1b, mid-dose, 6 mg/kg QD): 8%
- Any AE ([2]; All cohorts, n=37): 28 (76) no. (%)
- Any AE possibly related to placebo/JNJ-53718678 ([2]; All cohorts, n=37): 11 (30) no. (%)
- Any AE probably related to placebo/JNJ-53718678 ([2]; All cohorts, n=37): 1 (3) no. (%)
- Any worst grade 1 or 2 AE ([2]; All cohorts, n=37): 28 (76) no. (%)
- Any worst grade 3 or 4 AE ([2]; All cohorts, n=37): 1 (3) no. (%)
- Soft feces (AE) ([2]; All cohorts, n=37): 7 (19) no. (%)
- URTI (AE) ([2]; All cohorts, n=37): 8 (22) no. (%)
- Vomiting (AE) ([2]; All cohorts, n=37): 8 (22) no. (%)
- Serious AE ([2]; All cohorts, n=37, serious due to rehospitalization, not related to study drug): 2 (5) no. (%)
- Any AE ([2]; High (cohorts 1d,2c,3c), n=9): 7 (78) no. (%)
- Any AE possibly related to placebo/JNJ-53718678 ([2]; High (cohorts 1d,2c,3c), n=9): 2 (22) no. (%)
- Any AE probably related to placebo/JNJ-53718678 ([2]; High (cohorts 1d,2c,3c), n=9): 0 no. (%)
- Any worst grade 1 or 2 AE ([2]; High (cohorts 1d,2c,3c), n=9): 7 (78) no. (%)
- Any worst grade 3 or 4 AE ([2]; High (cohorts 1d,2c,3c), n=9): 0 no. (%)
- Serious AE ([2]; High (cohorts 1d,2c,3c), n=9): 0 no. (%)
- Soft feces (AE) ([2]; High (cohorts 1d,2c,3c), n=9): 0 no. (%)
- URTI (AE) ([2]; High (cohorts 1d,2c,3c), n=9): 3 (33) no. (%)
- Vomiting (AE) ([2]; High (cohorts 1d,2c,3c), n=9): 4 (44) no. (%)
- Any AE ([2]; Low (cohorts 1a,2a,3a), n=12): 9 (75) no. (%)
- Any AE possibly related to placebo/JNJ-53718678 ([2]; Low (cohorts 1a,2a,3a), n=12): 3 (25) no. (%)
- Any AE probably related to placebo/JNJ-53718678 ([2]; Low (cohorts 1a,2a,3a), n=12): 0 no. (%)
- Any worst grade 1 or 2 AE ([2]; Low (cohorts 1a,2a,3a), n=12): 9 (75) no. (%)
- Any worst grade 3 or 4 AE ([2]; Low (cohorts 1a,2a,3a), n=12): 0 no. (%)
- Soft feces (AE) ([2]; Low (cohorts 1a,2a,3a), n=12): 2 (17) no. (%)
- URTI (AE) ([2]; Low (cohorts 1a,2a,3a), n=12): 1 (8) no. (%)
- Vomiting (AE) ([2]; Low (cohorts 1a,2a,3a), n=12): 0 no. (%)
- Any AE ([2]; Mid (cohorts 1b,2b,3b), n=12): 10 (83) no. (%)
- Any AE possibly related to placebo/JNJ-53718678 ([2]; Mid (cohorts 1b,2b,3b), n=12): 4 (33) no. (%)
- Any AE probably related to placebo/JNJ-53718678 ([2]; Mid (cohorts 1b,2b,3b), n=12): 1 (8) no. (%)
- Any worst grade 1 or 2 AE ([2]; Mid (cohorts 1b,2b,3b), n=12): 10 (83) no. (%)
- Any worst grade 3 or 4 AE ([2]; Mid (cohorts 1b,2b,3b), n=12): 1 (8) no. (%)
- Soft feces (AE) ([2]; Mid (cohorts 1b,2b,3b), n=12): 3 (25) no. (%)
- URTI (AE) ([2]; Mid (cohorts 1b,2b,3b), n=12): 4 (33) no. (%)
- Vomiting (AE) ([2]; Mid (cohorts 1b,2b,3b), n=12): 3 (25) no. (%)
- Any AE ([2]; Mid-high (cohort 1c), n=4): 2 (50) no. (%)
- Any AE possibly related to placebo/JNJ-53718678 ([2]; Mid-high (cohort 1c), n=4): 2 (50) no. (%)
- Any AE probably related to placebo/JNJ-53718678 ([2]; Mid-high (cohort 1c), n=4): 0 no. (%)
- Any worst grade 1 or 2 AE ([2]; Mid-high (cohort 1c), n=4): 2 (50) no. (%)
- Any worst grade 3 or 4 AE ([2]; Mid-high (cohort 1c), n=4): 0 no. (%)
- Serious AE ([2]; Mid-high (cohort 1c), n=4): 0 no. (%)
- Soft feces (AE) ([2]; Mid-high (cohort 1c), n=4): 2 (50) no. (%)
- URTI (AE) ([2]; Mid-high (cohort 1c), n=4): 0 no. (%)
- Vomiting (AE) ([2]; Mid-high (cohort 1c), n=4): 1 (25) no. (%)
- Patients with AEs considered at least possibly related to JNJ-8678 ([2]; all JNJ-8678, 11/37): 30%
- Grade 3 AEs (bronchiolitis, reported as serious AE), number ([2]; all JNJ-8678, n=37): 1
- Tolerability in RSV-infected infants ([2]; oral, once daily for 7 days): well tolerated
- Deaths, grade 4 AEs, AEs leading to discontinuation ([2]; whole study): No deaths, grade 4 AEs, or AEs leading to study discontinuation or permanent discontinuation of study drug were reported
- 50% effective concentration [3]: 0.09 to 9.50 ng/mL
- Effect on viral load and clinical disease severity [4]: substantially reduced both viral load and clinical disease severity
- Mean AUC24h (CV%) [5, 6]: 6047.2 (17.5) ng × h/mL
- Mean Cmax (CV%) [5, 6]: 546.8 (35.7) ng/mL
- Mean Cmin (CV%) [5, 6]: 81.4 (58.8) ng/mL
- Mean AUC24h (CV%) [5, 7]: 7738.8 (27.4) ng × h/mL
- Mean Cmax (CV%) [5, 7]: 721.3 (31.2) ng/mL
- Mean Cmin (CV%) [5, 7]: 114.0 (77.7) ng/mL
- Mean Cmax (CV%) [5, 8]: 1960.5 (58.1) ng/mL
- Mean Cmin (CV%) [5, 8]: 155.5 (89.3) ng/mL
- Mean Cmax (CV%) [5, 9]: 3304.2 (12.3) ng/mL
- Mean Cmin (CV%) [5, 9]: 225.7 (66.5) ng/mL
- Mean Cmax (CV%) [5, 10]: 3346.9 (13.0) ng/mL
- Mean Cmin (CV%) [5, 10]: 244.1 (90.4) ng/mL
- Mean Cmax (CV%) [5, 11]: 4298.8 (11.2) ng/mL
- Mean Cmin (CV%) [5, 11]: 323.9 (95.7) ng/mL
- Target exposures ([5]; cohort 1c, ≥6–≤24 months, 8 mg/kg QD, AUC24h similar to adults): Cmin and Cmax target exposures were not reached
- Mean AUC24h (CV%) [5, 12]: 6658.4 (25.6) ng × h/mL
- Mean Cmax (CV%) [5, 12]: 727.5 (68.7) ng/mL
- Mean Cmin (CV%) [5, 12]: 88.3 (39.2) ng/mL
- Mean AUC24h (CV%) [5, 13]: 8620.9 (17.3) ng × h/mL
- Mean Cmax (CV%) [5, 13]: 938.0 (53.3) ng/mL
- Mean Cmin (CV%) [5, 13]: 124.0 (49.1) ng/mL
- Mean Cmax (CV%) [5, 14]: 2533.2 (25.0) ng/mL
- Mean Cmin (CV%) [5, 14]: 319.8 (16.9) ng/mL
- Mean Cmax (CV%) [5, 15]: 3021.8 (41.2) ng/mL
- Mean Cmin (CV%) [5, 15]: 363.0 (18.9) ng/mL
- Mean Cmax (CV%) [5, 16]: 2556.8 (…) ng/mL
- Mean Cmin (CV%) [5, 16]: 428.6 (…) ng/mL
- Mean Cmax (CV%) [5, 17]: 3131.0 (…) ng/mL
- Mean Cmin (CV%) [5, 17]: 517.3 (…) ng/mL
- Mean AUC24h (CV%) ([5]; cohort 2c (≥3 to <6 mo), 6 mg/kg QD oral, n=1, Day 7, listed as JNJ-8678, 6 mg/kg): 34 980 ng × h/mL
- Mean AUC24h (CV%) [5, 18]: 4495.6 (4.8) ng × h/mL
- Mean Cmax (CV%) [5, 18]: 374.2 (18.5) ng/mL
- Mean Cmin (CV%) [5, 18]: 72.6 (41.1) ng/mL
- Mean AUC24h (CV%) [5, 19]: 5827.0 (12.3) ng × h/mL
- Mean Cmax (CV%) [5, 19]: 498.0 (13.2) ng/mL
- Mean Cmin (CV%) [5, 19]: 100.9 (46.3) ng/mL
- Mean Cmax (CV%) [5, 20]: 958.2 (15.2) ng/mL
- Mean Cmin (CV%) [5, 20]: 342.9 (14.3) ng/mL
- Mean Cmax (CV%) [5, 21]: 1671.2 (14.6) ng/mL
- Mean Cmin (CV%) [5, 21]: 650.2 (15.5) ng/mL
- Mean Cmax (CV%) [5, 22]: 1866.6 (51.7) ng/mL
- Mean Cmin (CV%) [5, 22]: 458.7 (54.9) ng/mL
- Mean Cmax (CV%) [5, 23]: 3001.8 (25.1) ng/mL
- Mean Cmin (CV%) [5, 23]: 929.0 (62.1) ng/mL
- Mean AUC24h (CV%) ([5]; cohort 3c (>1 to <3 mo), 5 mg/kg QD oral, n=4, Day 7, listed as JNJ-8678, 5 mg/kg): 39 627 ng × h/mL
- Mean Cmax (CV%) [5, 24]: 2371.8 (70.8) ng/mL
- Mean Cmin (CV%) [5, 24]: 333.2 (62.3) ng/mL
- Mean Cmax (CV%) [5, 25]: 3389.4 (52.9) ng/mL
- Mean Cmin (CV%) [5, 25]: 615.9 (75.2) ng/mL
- Mean AUC24h (CV%) ([5]; cohort 1d (≥6 to ≤24 mo), 9 mg/kg QD oral, n=4, Day 7, listed as JNJ-8678, 9 mg/kg): 35 840 ng × h/mL

From PMC7744997 (Clinical Infectious Diseases: An Official Publication of …, 2020)
